Each structure is given as a SMILES string. Several values for one entry are separate records, joined by “and”; a condition that tells them apart may be missing. Identical values can stand only once. Activity calls are given as the source filed them.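 How the source made its calls: active means fitted curve reaching 40% activation at or below the top valid tested dose; inactive means the rest, or activity counter to the expected direction.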

In the first experiment the test system is U2OS HRE-luciferase reporter, luminescence, HIF pathway activation. The experiment in a line: HIF pathway activators in reporter cells, dose response, cell-based, U2OS HRE-luciferase, luminescence, dry powder, set 3 (AID 493180).
Details: not given
The procedure, abridged: (§1)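 material = U2OS 3xHRE-luciferase reporter cells | compound = 8-point series in 3-fold steps, 7.5 mM top stock | detection = Steady-Glo luminescence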
With `CC(C)(C)c1ccc(CNc2nc(-c3ccccn3)nnc2-c2ccccc2)cc1`, the AC40 is 2.15 µM. On the same count and under the same terms, the figure for `O=C(Nc1nc2ccccc2s1)c1cc(-c2ccccc2)on1` is > 1.5 µM (inactive); for `C=CCNc1nc(-c2ccccn2)nnc1-c1ccccc1` it is 7.74 µM; for `OCC1CCN(c2nc(-c3ccccn3)nnc2-c2ccccc2)CC1` it is 21.1 µM. As to `CC(C)(C)CCNc1nc(-c2ccccn2)nnc1-c1ccccc1`, the AC40 was 3.2 µM and 1.8 µM. With `C[C@@H](Nc1nc(-c2ccccn2)nnc1-c1ccccc1)C1CCCCC1`, the AC40 is 5.21 µM. Regarding `O=C(c1cc(-c2ccccc2)on1)N1CCc2cccnc21`, the AC40 is > 4.6 µM (inactive). Consider `CN1CCN(c2nc(-c3ccccn3)nnc2-c2ccccc2)CC1`, for which the AC40 is 21.7 µM. Take `O=C(NCCN1CCOCC1)c1cc(-c2ccccc2)on1`: the AC40 is > 38 µM (inactive). Turning to `Cc1ccc(Nc2nc(-c3ccccn3)nnc2-c2ccccc2)cn1`, the AC40 was 13.6 µM. `O=C(NCCCCO)c1cc(-c2ccccc2)on1`: the AC40 was 12 µM. The same measure, in the same setting: the figure for `O=C(c1cc(-c2ccccc2)on1)N1CCC(N2CCOCC2)CC1` is > 4.6 µM (inactive). `c1ccc(-c2nnc(-c3ccccn3)nc2NCC2CC2)cc1`: the AC40 was 7.63 µM. Same read-out and setting: under `c1ccc(CCNc2nc(-c3ccccn3)nnc2-c2ccccc2)cc1` stands 2.69 µM; under `Cc1ccc(CNc2nc(-c3ccccn3)nnc2-c2ccccc2)cc1`, 3.58 µM. Same read-out and setting: under `c1ccc(-c2nnc(-c3ccccn3)nc2N2CCN(c3ccncc3)CC2)cc1` stands 4.63 µM. On the same count and under the same terms, the figure for `c1ccc(-c2nnc(-c3ccccn3)nc2NCc2cccnc2)cc1` is 16.3 µM; for `Clc1cccc(CNc2nc(-c3ccccn3)nnc2-c2ccccc2)c1` it is 2.21 µM; for `C[C@H](Nc1nc(-c2ccccn2)nnc1-c1ccccc1)C1CCCCC1` it is 2.59 µM. For `Cc1ccccc1CNc1nc(-c2ccccn2)nnc1-c1ccccc1`, the AC40 is 5.58 µM.

In the case of `OCCCNc1nc(-c2ccccn2)nnc1-c1ccccc1`, the AC40 was 22.2 µM. `OCC1CCN(Cc2ccc(O)c3ncccc23)CC1`: the AC40 was > 4.6 µM (inactive).

For `c1ccc(CNc2nc(-c3ccccn3)nnc2-c2ccccc2)cc1`, the AC40 is 5.63 µM.

For `Oc1ccc(CNC2Cc3ccccc3C2)c2cccnc12`, the AC40 was > 38 µM (inactive). On the same count and under the same terms, under `Oc1ccc(CN2CCC3CCCCC3C2)c2cccnc12` (stereo not drawn) stands 34.8 µM; under `CC(C)(C)OC(=O)N1CCN(Cc2ccc(O)c3ncccc23)CC1`, > 4.6 µM (inactive). Still for that read-out and setting: the figure for `COc1ccccc1N1CCN(Cc2ccc(O)c3ncccc23)CC1` is > 38 µM (inactive); for `O=C(NCCN1CCCCC1)c1cc(-c2ccccc2)on1` it is 2.5 µM. Turning to `c1ccc(-c2nnc(-c3ccccn3)nc2NCCCN2CCOCC2)cc1`, the AC40 was 7.33 µM. On the same count and under the same terms, under `c1ccc(-c2nnc(-c3ccccn3)nc2NCCN2CCOCC2)cc1` stands 15.3 µM; under `CCCCNC(=O)c1cc(-c2ccccc2)on1`, > 38 µM (inactive). Still for that read-out and setting: the figure for `c1ccc(-c2nnc(-c3ccccn3)nc2NCc2ccccn2)cc1` is 22 µM; for `Cc1cccc(Nc2nc(-c3ccccn3)nnc2-c2ccccc2)n1` it is 14.2 µM.

On to `c1ccc(-c2nnc(-c3ccccn3)nc2N2CCC(C3CCCCC3)C2)cc1` (stereo not drawn), for which the AC40 was 1.5 µM. On to `Cc1ccc(CNc2nc(-c3ccccn3)nnc2-c2ccccc2)cc1C`, for which the AC40 is 2.12 µM. The same measure, in the same setting: under `c1ccc(-c2nnc(Nc3nc(-c4ccccn4)nnc3-c3ccccc3)s2)cc1` stands 25.3 µM. In the case of `O=C(NCCCN1CCOCC1)c1cc(-c2ccccc2)on1`, the AC40 was > 38 µM (inactive).

With `O=C(Nc1nc(-c2ccccc2)cs1)c1cc(-c2ccccc2)on1`, the AC40 is > 4.6 µM (inactive). The same measure, in the same setting: the figure for `O=C(NCC1CC1)c1cc(-c2ccccc2)on1` is 31 µM; for `Oc1ccc(CN2CCc3ccccc3C2)c2cccnc12` it is 14.1 µM. The same measure, in the same setting: the figure for `O=C(Nc1ccc2ccccc2n1)c1cc(-c2ccccc2)on1` is > 4.6 µM (inactive); for `c1ccc(-c2cnc(Nc3nc(-c4ccccn4)nnc3-c3ccccc3)s2)cc1` it is > 4.6 µM (inactive).

Consider `O=C(Nc1cn2ccccc2n1)c1cc(-c2ccccc2)on1`, for which the AC40 was > 4.6 µM (inactive). In the case of `COc1cccc(CNc2nc(-c3ccccn3)nnc2-c2ccccc2)c1`, the AC40 is 2.83 µM. Turning to `C[C@@H](Nc1nc(-c2ccccn2)nnc1-c1ccccc1)c1ccccc1`, the AC40 was 5.22 µM.

As to `Cn1c(-c2ccccc2)cnc1Nc1nc(-c2ccccn2)nnc1-c1ccccc1`, the AC40 is 5.83 µM. On to `Cc1cccc(CNc2nc(-c3ccccn3)nnc2-c2ccccc2)c1`, for which the AC40 was 4.5 µM. As for `O=C(NCCCn1ccnc1)c1cc(-c2ccccc2)on1`, the AC40 was 28.9 µM. On the same count and under the same terms, under `c1ccc(-c2nnc(-c3ccccn3)nc2Nc2nc3ccccc3s2)cc1` stands 5.89 µM. The same measure, in the same setting: the figure for `O=C(NCCCO)c1cc(-c2ccccc2)on1` is > 38 µM (inactive).

As for `c1ccc(-c2nnc(-c3ccccn3)nc2N2CCC(N3CCOCC3)CC2)cc1`, the AC40 was 7.47 µM.

Turning to `CN(C)c1nc(-c2ccccn2)nnc1-c1ccccc1`, the AC40 was 12.9 µM. Consider `CC(Nc1nc(-c2ccccn2)nnc1-c1ccccc1)c1ccccc1` (stereo not drawn), for which the AC40 is 1.94 µM. In the case of `COc1ccc(CNc2nc(-c3ccccn3)nnc2-c2ccccc2)cc1`, the AC40 is 3.7 µM. Turning to `c1ccc(-c2nnc(-c3ccccn3)nc2NCC2CCCCC2)cc1`, the AC40 was 3.5 µM. Same read-out and setting: the figure for `c1ccc(-c2nnc(-c3ccccn3)nc2N2CCC(c3ccccc3)C2)cc1` (stereo not drawn) is 2.54 µM; for `c1ccc(-c2nnc(-c3ccccn3)nc2NCC2CCOCC2)cc1` it is 22.8 µM. On to `c1ccc(-c2nnc(-c3ccccn3)nc2Nc2cnc3ccccc3n2)cc1`, for which the AC40 is 7.45 µM. Still for that read-out and setting: the figure for `c1ccc(-c2csc(Nc3nc(-c4ccccn4)nnc3-c3ccccc3)n2)cc1` is 1.39 µM; for `c1ccc(-c2nnc(-c3ccccn3)nc2NCCc2ccccn2)cc1` it is 12.5 µM. Still for that read-out and setting: under `O=C(c1cc(-c2ccccc2)on1)N1CCC(CO)CC1` stands > 4.6 µM (inactive); under `c1ccc(-c2cccc(CNc3nc(-c4ccccn4)nnc3-c3ccccc3)c2)cc1`, 1 µM.

As for `c1ccc(-c2ccc(CNc3nc(-c4ccccn4)nnc3-c3ccccc3)cc2)cc1`, the AC40 was 1.09 µM.

System in a further experiment: not listed separately
The description is as above. Conditions: U2OS HRE-luciferase reporter, luminescence, HIF pathway activation; at 38 µM (top of the series). The procedure, abridged: as §1
In general terms: In a reporter assay the amount or activity of a reporter protein is the signal.
Turning to `CC(C)(C)CCNC(=O)c1cc(-c2ccccc2)on1`, the activation is 19.3% (inactive). Same read-out and setting: the figure for `O=C(NC1Cc2ccccc2C1)c1cc(-c2ccccc2)on1` is 2.88% (inactive); for `Oc1ccc(CN2CCC(Cc3ccccc3)CC2)c2cccnc12` it is 22.2% (inactive); for `Cc1cccc(NC(=O)c2cc(-c3ccccc3)on2)n1` it is 1.4% (inactive). Regarding `O=C(NCC1CCCCC1)c1cc(-c2ccccc2)on1`, the activation is 3.45% (inactive). Still for that read-out and setting: the figure for `O=C(c1cc(-c2ccccc2)on1)N1CCC(N2CCCC2)CC1` is 0.044% (inactive); for `CN(C)CCNC(=O)c1cc(-c2ccccc2)on1` it is 1.68% (inactive); for `Cc1cccc(CNC(=O)c2cc(-c3ccccc3)on2)c1` it is -1.13% (inactive). Still for that read-out and setting: the figure for `Cn1c(NC(=O)c2cc(-c3ccccc3)on2)nc2ccccc21` is 0.384% (inactive); for `Cc1ccc(NC(=O)c2cc(-c3ccccc3)on2)cn1` it is 1.37% (inactive). On the same count and under the same terms, the figure for `Cc1ccc(CNC(=O)c2cc(-c3ccccc3)on2)cc1` is -0.867% (inactive). As to `N#CC1(c2ccccc2)CCN(Cc2ccc(O)c3ncccc23)CC1`, the activation is 6.8% (inactive). Same read-out and setting: the figure for `Oc1ccc(CN2CCc3ccccc3C2)c2cccnc12` is 1.34% (inactive). The same measure, in the same setting: the figure for `O=C(Nc1ncc2ccccc2n1)c1cc(-c2ccccc2)on1` is 2.48% (inactive); for `Oc1ccc(CNC2CCc3ccccc32)c2cccnc12` (stereo not drawn) it is 11.5% (inactive); for `O=C(Nc1cnc2ccccc2c1)c1cc(-c2ccccc2)on1` it is 0.049% (inactive). On the same count and under the same terms, the figure for `Cn1c(-c2ccccc2)cnc1NC(=O)c1cc(-c2ccccc2)on1` is 0.636% (inactive); for `O=C(NC1CCc2ccccc2C1)c1cc(-c2ccccc2)on1` (stereo not drawn) it is -0.627% (inactive); for `CN1CCN(C(=O)c2cc(-c3ccccc3)on2)CC1` it is -0.645% (inactive). Consider `Cc1ccccc1CNC(=O)c1cc(-c2ccccc2)on1`, for which the activation was 1.28% (inactive). Still for that read-out and setting: under `O=C(Nc1nnc(-c2ccccc2)s1)c1cc(-c2ccccc2)on1` stands 0.329% (inactive); under `O=C(Nc1ncc(-c2ccccc2)o1)c1cc(-c2ccccc2)on1`, -0.837% (inactive); under `O=C(NCc1ccccc1)c1cc(-c2ccccc2)on1`, 0.892% (inactive). Same read-out and setting: the figure for `CC1CN(Cc2ccc(O)c3ncccc23)CC(C)O1` (stereo not drawn) is 2.27% (inactive); for `O=C(c1cc(-c2ccccc2)on1)N1CCN(c2ccncc2)CC1` it is -1.02% (inactive).

The values above are taken from PubChem BioAssay AID493180 (Broad Institute, 2011).
